Assay results from ChEMBL document CHEMBL4041550, “Structure-Activity Relationship Study of QL47: A Broad-Spectrum Antiviral Agent” (ACS Med Chem Lett, 2017).

Experiments:
[1] = Half life in Swiss albino mouse at 2 mg/kg, iv by LC/MS/MS method; assay type: ADME, organism-based; conditions: in vivo
Outline: (§1)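 Mouse pharmacokinetics after intravenous, oral or intraperitoneal dosing; plasma parameters derived were T1/2, Tmax, Cmax, AUClast, AUCinf, clearance, Vss and oral bioavailability F.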

[2] = Cmax in Swiss albino mouse at 50 mg/kg, ip by LC/MS/MS method; assay type: ADME, organism-based; design: dose 50 mg/kg, route intraperitoneal; conditions: in vivo; outline: as §1
[3] = AUClast in Swiss albino mouse at 50 mg/kg, ip by LC/MS/MS method; assay type: ADME, organism-based; design: dose 50 mg/kg, route intraperitoneal, time 0 - last; conditions: in vivo
dengue virus type 2 [4] = experiment: Antiviral activity against Dengue virus serotype 2 strain New Guinea C infected in HuH7 cells assessed as reduction in log-fold change by measuring focus forming unit at 2 uM measured at 24 hrs post infection by focus forming assay relative to control; assay type: functional, Thailand/NGS-C/1944
Outline: (§2)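 DENV2-infected Huh7 cells treated with compound at 2 or 10 μM. Infectious virus secreted into culture supernatants at 24 h post-infection/treatment was titred by focus-forming assay. Result expressed as log-fold change relative to DMSO treatment.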

[5] = AUC (infinity) in Swiss albino mouse at 50 mg/kg, ip by LC/MS/MS method; assay type: ADME, organism-based; design: dose 50 mg/kg, time infinity, route intraperitoneal; conditions: in vivo
[6] = Selectivity index, ratio of CC50 for cytotoxicity against human HuH7 to IC90 for antiviral activity against Dengue virus serotype 2 strain New Guinea C infected in HuH7 cells
Outline: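 Huh7 cells infected with DENV2, then treated across a concentration range. At 24 h, cell viability was measured, and secreted infectious virus was titrated by focus-forming assay. CC50 (50% cytotoxicity) and IC90 (1-log10 reduction in infectious progeny) were fitted by non-linear regression. Experimental duplicates, n ≥ 2 repeats.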

[7] = Cytotoxicity against human HuH7 cells measured after 24 hrs by CellTiter-Glo luminescent cell viability assay; assay type: cell-based, Huh-7
Outline: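 DENV2-infected Huh7 cells treated across a concentration range; cell viability read 24 h later. CC50 (50% cytotoxicity) derived by non-linear regression; mean ± SD of experimental duplicates, n ≥ 2 repeats.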

[8] = molecular target: Epithelial discoidin domain-containing receptor 1 (Homo sapiens, UniProt Q08345); experiment: Inhibition of GST-tagged human DDR1 catalytic domain (440 to 876 residues) expressed in baculovirus expression system by LanthaScreen assay
Outline: (§3)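 IC50 against DDR1 and DDR2 determined with LanthaScreen binding assays.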

[9] = Oral bioavailability in Swiss albino mouse at 10 mg/kg by LC/MS/MS method; assay type: ADME, organism-based; conditions: in vivo; outline: as §1
[10] = Half life in mouse hepatic microsomes at 1 uM in presence of NADPH by LC-MS/MS method; assay type: ADME, Microsome; conditions: liver microsomes
Outline: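 Compound incubated with mouse liver microsomes; half-life (T1/2, min) of the compound reported as a measure of metabolic stability.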

[11] = AUC (infinity) in Swiss albino mouse at 10 mg/kg, ip by LC/MS/MS method; assay type: ADME, organism-based; design: dose 10 mg/kg, route intraperitoneal, time infinity; conditions: in vivo
[12] = Tmax in Swiss albino mouse at 10 mg/kg, po by LC/MS/MS method; assay type: ADME, organism-based; conditions: in vivo; outline: as §1
[13] = Cmax in Swiss albino mouse at 10 mg/kg, po by LC/MS/MS method; assay type: ADME, organism-based; design: dose 10 mg/kg, route oral; conditions: in vivo; outline: as §1
[14] = AUClast in Swiss albino mouse at 10 mg/kg, ip by LC/MS/MS method; assay type: ADME, organism-based; design: dose 10 mg/kg, route intraperitoneal, time 0 - last; conditions: in vivo
[15] = molecular target: T1, Cytoplasmic tyrosine-protein kinase BMX (Homo sapiens, UniProt P51813); experiment: Inhibition of recombinant full length His-tagged human BMX cytoplasmic domain expressed in baculovirus expression system by Z'-Lyte assay
T1 sequence (P51813 whole entry): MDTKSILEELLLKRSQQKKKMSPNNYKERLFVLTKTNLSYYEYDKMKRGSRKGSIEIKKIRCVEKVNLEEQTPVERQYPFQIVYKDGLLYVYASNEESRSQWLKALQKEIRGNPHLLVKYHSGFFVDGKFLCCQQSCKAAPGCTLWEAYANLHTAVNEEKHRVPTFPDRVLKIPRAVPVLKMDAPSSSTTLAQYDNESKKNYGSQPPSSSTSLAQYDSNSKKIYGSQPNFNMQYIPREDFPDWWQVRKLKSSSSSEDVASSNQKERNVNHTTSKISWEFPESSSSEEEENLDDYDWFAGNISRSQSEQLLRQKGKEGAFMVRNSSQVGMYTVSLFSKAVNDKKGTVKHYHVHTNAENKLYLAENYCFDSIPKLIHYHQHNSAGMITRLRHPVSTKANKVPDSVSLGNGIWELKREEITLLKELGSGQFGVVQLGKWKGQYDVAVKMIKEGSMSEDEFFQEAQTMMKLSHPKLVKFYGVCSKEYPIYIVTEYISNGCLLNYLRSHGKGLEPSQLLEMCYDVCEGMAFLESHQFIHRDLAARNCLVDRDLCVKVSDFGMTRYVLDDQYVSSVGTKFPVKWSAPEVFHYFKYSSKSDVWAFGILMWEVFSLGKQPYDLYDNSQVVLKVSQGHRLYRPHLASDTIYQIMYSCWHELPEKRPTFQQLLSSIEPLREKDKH
Outline: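 IC50 against PIM1, PIM2, BTK and BMX determined with Z′-Lyte kinase activity assays.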

[16] = molecular target: T2, Discoidin domain-containing receptor 2 (Homo sapiens, UniProt Q16832); experiment: Inhibition of GST-tagged human DDR2 cytoplasmic domain (427 to 855 residues) expressed in baculovirus expression system by LanthaScreen assay; outline: as §3
T2 sequence (Q16832 whole entry): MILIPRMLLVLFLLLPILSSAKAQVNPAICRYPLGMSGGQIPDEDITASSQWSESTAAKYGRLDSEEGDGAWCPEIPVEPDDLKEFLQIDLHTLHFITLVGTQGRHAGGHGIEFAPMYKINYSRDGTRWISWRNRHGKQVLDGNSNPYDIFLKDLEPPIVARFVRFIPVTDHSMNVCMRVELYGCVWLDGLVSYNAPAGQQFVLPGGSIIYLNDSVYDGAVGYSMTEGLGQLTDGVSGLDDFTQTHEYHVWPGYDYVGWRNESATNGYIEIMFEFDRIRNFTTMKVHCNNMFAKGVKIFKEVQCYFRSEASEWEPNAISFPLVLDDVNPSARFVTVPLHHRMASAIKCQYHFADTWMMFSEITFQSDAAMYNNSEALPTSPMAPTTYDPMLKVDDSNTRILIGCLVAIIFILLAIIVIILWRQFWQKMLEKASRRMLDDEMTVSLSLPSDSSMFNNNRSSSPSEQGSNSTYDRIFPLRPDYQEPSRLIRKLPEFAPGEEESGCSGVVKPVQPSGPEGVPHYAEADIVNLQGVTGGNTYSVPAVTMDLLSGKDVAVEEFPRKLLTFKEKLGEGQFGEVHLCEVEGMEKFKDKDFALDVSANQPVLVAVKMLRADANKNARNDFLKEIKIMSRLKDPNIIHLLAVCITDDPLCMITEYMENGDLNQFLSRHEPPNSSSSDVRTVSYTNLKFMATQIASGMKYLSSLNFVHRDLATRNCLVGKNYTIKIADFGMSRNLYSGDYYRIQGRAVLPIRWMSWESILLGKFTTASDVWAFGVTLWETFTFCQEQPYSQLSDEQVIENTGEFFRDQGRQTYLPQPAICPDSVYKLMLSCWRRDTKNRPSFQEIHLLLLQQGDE

dengue virus type 2 [17] = experiment: Antiviral activity against Dengue virus serotype 2 strain New Guinea C infected in HuH7 cells assessed as reduction in log-fold change by measuring focus forming unit at 10 uM measured at 24 hrs post infection by focus forming assay relative to control; assay type: functional, Thailand/NGS-C/1944; outline: as §2

Sequence of Epithelial discoidin domain-containing receptor 1 (Q08345 whole entry, the tested form may be a part): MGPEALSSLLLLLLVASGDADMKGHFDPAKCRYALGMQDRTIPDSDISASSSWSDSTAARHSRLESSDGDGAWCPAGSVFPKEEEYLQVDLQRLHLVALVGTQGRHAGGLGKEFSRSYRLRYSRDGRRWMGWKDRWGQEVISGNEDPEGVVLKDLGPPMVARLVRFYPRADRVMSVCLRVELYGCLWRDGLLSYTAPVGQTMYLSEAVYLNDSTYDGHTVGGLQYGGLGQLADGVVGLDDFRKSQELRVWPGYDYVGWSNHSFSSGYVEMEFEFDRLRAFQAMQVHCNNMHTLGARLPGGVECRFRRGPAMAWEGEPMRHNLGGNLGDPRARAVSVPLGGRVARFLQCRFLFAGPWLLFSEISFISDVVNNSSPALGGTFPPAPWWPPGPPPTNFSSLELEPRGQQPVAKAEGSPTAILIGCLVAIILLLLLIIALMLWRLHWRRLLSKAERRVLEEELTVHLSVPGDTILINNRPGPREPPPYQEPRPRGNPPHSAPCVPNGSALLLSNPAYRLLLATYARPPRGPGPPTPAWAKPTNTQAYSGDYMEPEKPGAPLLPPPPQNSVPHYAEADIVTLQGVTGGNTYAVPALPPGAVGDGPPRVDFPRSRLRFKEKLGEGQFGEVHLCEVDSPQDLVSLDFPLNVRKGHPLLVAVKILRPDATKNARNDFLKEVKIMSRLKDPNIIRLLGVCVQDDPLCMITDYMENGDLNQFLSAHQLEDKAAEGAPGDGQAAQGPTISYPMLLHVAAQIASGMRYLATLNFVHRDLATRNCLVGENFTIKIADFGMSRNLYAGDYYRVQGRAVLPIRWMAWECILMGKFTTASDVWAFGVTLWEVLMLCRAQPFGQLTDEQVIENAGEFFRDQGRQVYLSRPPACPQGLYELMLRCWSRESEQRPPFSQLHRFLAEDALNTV

Cc1ccc(-n2c(=O)ccc3ccc4ccc(-c5cnn(C)c5)cc4c32)cc1NC(=O)/C=C/CN(C)C
half-life [1]: 1.07 h
Cmax [2]: 4510 ng/mL
AUC(0-t) [3]: 8220 ng·h/mL
Activity (dengue virus type 2 [4]): 4 log10FFU/ml
AUC(0-inf) [5]: 8550 ng·h/mL
Selectivity Index [6]: 35
CC50 at 24 h [7]: 12 to 20 µM
IC50 [8]: 5.02 µM
bioavailability [9]: 12%
half-life at 1 µM [10]: 0.26 h
AUC(0-inf) [11]: 1210 ng·h/mL
Tmax [12]: 1 h
Cmax [13]: 40.4 ng/mL
AUC(0-t) [14]: 1110 ng·h/mL
IC50 [15]: 2.42 µM
IC50 [16]: > 10 µM
Activity (dengue virus type 2 [17]): 4 log10FFU/ml
